ChEMBL document CHEMBL1148398, “Design, synthesis, and biological evaluation of thio-containing compounds with serum HDL-cholesterol-elevating properties” (2004)

Assays:
Rattus norvegicus [1] = test: Effect of compound on thyroxine levels in 6th group of normal chow-fed male rats after a dose of 50 mg/kg/day; assay type: functional, organism-based
How it was run: (§1)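 Male Sprague–Dawley CD rats, 60–80 g, on standard chow with reverse 12 h light/dark cycle. One oral gavage dose daily for 4 days, suspended in 1.3% Tween 80 and 0.25% CMC. Fasted overnight; sacrificed 24 h after the last dose. Serum TC on clinical analyzer, lipoproteins by FPLC with cholesterol per fraction, T4 on analyzer. Mean ± SEM, six rats per group.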

Cricetinae gen. sp. [2] = test: Effect of compound on very low-density lipoprotein cholesterol levels in 2nd group of cholesterol-fed male hamsters at 10 mg/kg/day after 14 days of treatment; details: Mesocricetus auratus
Cricetinae gen. sp. [3] = test: Effect of compound on lactic dehydrogenase (LDH) levels in 4th group of cholesterol-fed male hamsters at 100 mg/kg/day after 14 days of treatment; details: Mesocricetus auratus
Cricetinae gen. sp. [4] = test: Effect of compound on aspartate aminotransferase (AST) levels in 1st group of cholesterol-fed male hamsters at 3 mg/kg/day after 14 days of treatment; details: Mesocricetus auratus
Rattus norvegicus [5] = test: Effect of compound on triglycerides level in 3rd group of normal chow-fed male rats after a dose of 5 mg/kg/day; assay type: functional, organism-based
How it was run: (§2)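 Male Sprague–Dawley CD rats (60–80 g) on Purina 5001 chow with a reverse 12 h light/dark cycle. Dosed once daily by oral gavage for 4 days, suspended in 1.3% Tween 80 / 0.25% CMC. Fasted overnight and bled 24 h after the last dose. Serum TC and glycerol-blanked TG measured enzymatically; VLDL-C by FPLC fractionation with cholesterol assay. n=6, mean ± SEM.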

Cricetinae gen. sp. [6] = test: Effect of compound on total plasma cholesterol levels in 1st group of cholesterol-fed male hamsters at 3 mg/kg/day after 14 days of treatment; details: Mesocricetus auratus
Rattus norvegicus [7] = test: Effect of compound on total plasma cholesterol levels in 2nd group of normal chow-fed male rats after a dose of 2 mg/kg/day; assay type: functional, organism-based; how it was run: as §1
Rattus norvegicus [8] = test: Percent change in triglycerides following oral administration of compound in normal chow-fed rats at 100 mg/kg/day for 4 days; assay type: functional
How it was run: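 Chow-fed male Sprague–Dawley CD rats, 60–80 g, gavaged 100 mg/kg/day for 4 days in 1.3% Tween 80/0.25% CMC. Fasted overnight, bled 24 h after the last dose. Total cholesterol and glycerol-blanked triglycerides read enzymatically; lipoproteins by FPLC with cholesterol per fraction. % change versus control; six per group, p < 0.05.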

Rattus norvegicus [9] = test: Effect of compound on liver weight in 1st group of normal chow-fed male rats after a dose of 1 mg/kg/day; assay type: functional
How it was run: (§3)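 Male Sprague–Dawley CD rats, 60–80 g, on chow with a reverse 12 h light/dark cycle. Given one oral gavage dose daily for 4 days, suspended in 1.3% Tween 80/0.25% CMC. Fasted overnight and sacrificed 24 h after the last dose for blood and liver. Serum liver enzymes read on a clinical analyzer. Six per group, mean ± SEM.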

Cricetinae gen. sp. [10] = test: Effect of compound on thyroxine levels in 2nd group of cholesterol-fed male hamsters at 10 mg/kg/day after 14 days of treatment; details: Mesocricetus auratus
Rattus norvegicus [11] = test: Effect of compound on total plasma cholesterol levels in 7th group of normal chow-fed male rats after a dose of 100 mg/kg/day; assay type: functional, organism-based; how it was run: as §2
Cricetinae gen. sp. [12] = test: Effect of compound on total plasma cholesterol levels in 3rd group of cholesterol-fed male hamsters at 30 mg/kg/day after 14 days of treatment; details: Mesocricetus auratus
[13] = Effect on serum lipids in 1st group of cholesterol-fed male hamsters at 3 mg/kg/day after 14 days of treatment was evaluated as ratio of total cholesterol levels to high-density lipoprotein cholesterol levels; assay type: functional
How it was run: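 Male Syrian Golden hamsters on chow plus 0.25% cholesterol, 2 weeks before and during dosing. Oral gavage for 14 days in 2% Tween 80/saline. Fasted 4 h before sacrifice. Serum total cholesterol measured enzymatically; HDL-C from cholesterol in FPLC lipoprotein fractions; TC/HDL-C ratio calculated. Six per group, mean ± SEM.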

Rattus norvegicus [14] = test: Effect of compound on gain in body weight in 4th group of normal chow-fed male rats after a dose of 10 mg/kg/day; assay type: functional
How it was run: (§4)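 Male Sprague–Dawley CD rats (60–80 g) on standard chow under a reversed 12 h light/dark cycle. Compound was suspended in 1.3% Tween 80/0.25% CMC and given as a single daily oral gavage dose for 4 days. Rats were fasted overnight and killed 24 h after the last dose. Serum ALT, AST, ALKP and LDH were read on a clinical analyzer. Weight gain was start versus end weight. Mean ± SEM, n = 6.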

Rattus norvegicus [15] = test: Effect of compound on very low-density lipoprotein cholesterol levels in 2nd group of normal chow-fed male rats after a dose of 2 mg/kg/day; assay type: functional, organism-based; how it was run: as §2
Rattus norvegicus [16] = test: Effect of compound on serum apolipoprotein A1 concentration in chow-fed male rats at a dose of 100 mg/kg/day; assay type: functional, organism-based
How it was run: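 Separate dose-response study in male Sprague–Dawley CD rats, 60–80 g, on chow. Oral gavage once daily for 4 days in 1.3% Tween 80 / 0.25% CMC; fasted overnight, bled 24 h after last dose. Apo-A1 by ELISA with rabbit anti-rat primary, alkaline phosphatase-conjugated anti-rabbit IgG and p-nitrophenyl phosphate substrate. HDL-C by FPLC fractionation. Mean ± SEM, six per group.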

Cricetinae gen. sp. [17] = test: Effect of compound on alanine aminotransferase (ALT) levels in 2nd group of cholesterol-fed male hamsters at 10 mg/kg/day after 14 days of treatment; details: Mesocricetus auratus
Rattus norvegicus [18] = test: Effect of compound on gain in body weight in 1st group of normal chow-fed male rats after a dose of 1 mg/kg/day; assay type: functional; how it was run: as §4
Rattus norvegicus [19] = test: Effect of compound on very low-density lipoprotein cholesterol levels in 7th group of normal chow-fed male rats after a dose of 100 mg/kg/day; assay type: functional, organism-based; how it was run: as §2
Rattus norvegicus [20] = test: Effect of compound on lactic dehydrogenase (LDH) levels in 2nd group of normal chow-fed male rats after a dose of 2 mg/kg/day; assay type: functional, organism-based; how it was run: as §4
Mesocricetus auratus [21] = test: Effect of compound on alanine aminotransferase (ALT) levels in 3rd group of cholesterol-fed male hamsters at 30 mg/kg/day after 14 days of treatment
Rattus norvegicus [22] = test: Effect of compound on high-density lipoprotein cholesterol levels in 6th group of normal chow-fed male rats after a dose of 50 mg/kg/day; assay type: functional, organism-based
Rattus norvegicus [23] = test: Effect of compound on liver weight in 6th group of normal chow-fed male rats after a dose of 50 mg/kg/day; assay type: functional; how it was run: as §3
Rattus norvegicus [24] = test: Effect of compound on thyroxine levels in 7th group of normal chow-fed male rats after a dose of 100 mg/kg/day; assay type: functional, organism-based; how it was run: as §1
Mesocricetus auratus [25] = test: Effect of compound on liver weight in 4th group of cholesterol-fed male hamsters at 100 mg/kg/day after 14 days of treatment
Cricetinae gen. sp. [26] = test: Effect of compound on high-density lipoprotein cholesterol levels in 1st group of cholesterol-fed male hamsters at 3 mg/kg/day after 14 days of treatment; assay type: functional, organism-based

## CCN1CC(=O)N(c2cc(Cl)ccc2C)C1=S
Rattus norvegicus [1]
  Serum level: 3.47 µg/dL
Cricetinae gen. sp. [2]
  Serum level: 102 mg/dL
Cricetinae gen. sp. [3]
  Level: 1390 U l-1
Cricetinae gen. sp. [4]
  Level: 312 U l-1
Rattus norvegicus [5]
  Serum level: 18 mg/dL
Cricetinae gen. sp. [6]
  Serum level: 429 mg/dL
Rattus norvegicus [7]
  Serum level: 56 mg/dL
Rattus norvegicus [8]
  Change: -23.1%
Rattus norvegicus [9]
  Liver weight: 8.4 g
Cricetinae gen. sp. [10]
  Serum level: 5.73 µg/dL
Rattus norvegicus [11]
  Serum level: 118 mg/dL
Cricetinae gen. sp. [12]
  Serum level: 372 mg/dL
[13]
  Ratio: 3.14
Rattus norvegicus [14]
  Body weight: 33.2 g
Rattus norvegicus [15]
  Serum level: 2.8 mg/dL
Rattus norvegicus [16]
  Serum level: 96.4 mg/dL
Cricetinae gen. sp. [17]
  Level: 134 U l-1
Rattus norvegicus [18]
  Body weight: 26.3 g
Rattus norvegicus [19]
  Serum level: 5.7 mg/dL
Rattus norvegicus [20]
  Level: 692 U l-1
Mesocricetus auratus [21]
  Level: 112 U l-1
Rattus norvegicus [22]
  Serum level: 61 mg/dL
Rattus norvegicus [23]
  Liver weight: 7.3 g
Rattus norvegicus [24]
  Serum level: 3.4 µg/dL
Mesocricetus auratus [25]
  Liver weight: 8.95 g
Cricetinae gen. sp. [26]
  Serum level: 136 mg/dL
